Measured values reported in ChEMBL document CHEMBL1122536, “Novel pyrimidine and 1,3,5-triazine hypolipidemic agents” (J Med Chem, 1984).
Where “and” joins values, the source holds several entries; their conditions need not be identical. Equal entries are not always repeated.

How the values were obtained:
[1] = test system: Rattus norvegicus; assay: Hypolipidemic activity was assessed by measuring liver weight in Sprague-Dawley male rats at 50 mg/kg; assay type: functional
[2] = test system: Rattus norvegicus; assay: Hyperlipidemic activity was assessed by measuring liver weight in Sprague-Dawley male rats at 50 mg/kg; assay type: functional
How it was run: (§1)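 Sprague-Dawley rats were fed the hyperlipidemic Nath's diet for 15 days and dosed orally at 50 or 200 mg/kg, or at 6.25, 12.5 and 25 mg/kg on a diet with 0.5% cholesterol and cholic acid. After an 18-h fast they were killed on day 16, 24 h after the last dose. Serum total cholesterol and triglycerides were assayed, and liver weight was expressed per 100 g bodyweight. Groups were compared with Nath's-diet controls by Student's t test.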

[3] = species: Rattus norvegicus; assay: Compound dose that causes […] in Sprague-Dawley male rats; assay type: functional
[4] = species: Rattus norvegicus; assay: (§2) Compound was evaluated for the dose that causes […] in Sprague-Dawley male rats; assay type: functional
[5] = test system: Rattus norvegicus; assay: Hypolipidemic activity was assessed in Variation of the liver enzyme catalase was expressed as units per mg of protein in F 344 rats at 20 mg/kg
[6] = test system: Rattus norvegicus; assay: Hypolipidemic activity was assessed by measuring cholesterol in Sprague-Dawley male rats at 200 mg/kg; assay type: functional
How it was run: (§3)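 Male Sprague-Dawley rats (185-g mean bodyweight) on a normal diet were dosed orally for 4 consecutive days at 50 mg/kg or 200 mg/kg. They were fasted 18 h, and blood was drawn from the abdominal aorta 24 h after the last dose. Serum total cholesterol, triglycerides (mg/100 mL) and lipoprotein α-cholesterol (% of total cholesterol) were measured. Groups of 10–40 rats were compared with controls by Student's t test.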

[7] = test system: Rattus norvegicus; assay: Hypolipidemic activity was assessed by measuring triglycerides in Sprague-Dawley male rats at 200 mg/kg; assay type: functional; how it was run: as §3
[8] = test system: Rattus norvegicus; assay: Hypolipidemic activity was assessed by measuring body weight in F 344 rats at 20 mg/kg
[9] = test system: Rattus norvegicus; assay: Hyperlipidemic activity was assessed by measuring triglycerides in Sprague-Dawley male rats at 50 mg/kg; assay type: functional; how it was run: as §1
[10] = test system: Rattus norvegicus; assay: Hypolipidemic activity was assessed by measuring alpha-cholesterol in Sprague-Dawley male rats at 200 mg/kg; assay type: functional; how it was run: as §3
[11] = test system: Rattus norvegicus; assay: Hypolipidemic activity was assessed by measuring alpha-cholesterol in Sprague-Dawley male rats at 50 mg/kg; assay type: functional; conditions: dose 50 mg/kg; how it was run: as §3
[12] = test system: Rattus norvegicus; assay: Hypolipidemic activity was assessed by measuring triglycerides in Sprague-Dawley male rats at 50 mg/kg; assay type: functional; how it was run: as §3
[13] = Evaluated for the dose that causes 50 % lethality in Sprague-Dawley male rats; assay type: ADME, organism-based; conditions: rat, in vivo
[14] = test system: Rattus norvegicus; assay: Hypolipidemic activity was assessed by measuring cholesterol in Sprague-Dawley male rats at 50 mg/kg; assay type: functional; how it was run: as §3
[15] = test system: Rattus norvegicus; assay: Hyperlipidemic activity was assessed by measuring cholesterol in Sprague-Dawley male rats at 50 mg/kg; assay type: functional; how it was run: as §1
[16] = test system: Rattus norvegicus; assay: Hypolipidemic activity was assessed in variation of palmitoyl-CoA oxide (umol/min mg) in F 344 rats at 20 mg/kg
[17] = test system: Rattus norvegicus; assay: Hypolipidemic activity was assessed in variation of the liver enzyme catalase was expressed as units per mg of protein in F 344 rats at 20 mg/kg
[18] = test system: Rattus norvegicus; assay: Hypolipidemic activity was assessed in Variation of the carnitine acetyl transferase was expressed as units per mg of protein in F 344 rats at 20 mg/kg
[19] = test system: Rattus norvegicus; assay: Hypolipidemic activity was assessed inVariation of the enoyl-CoA oxide (umol/min mg) in F 344 rats at 20 mg/kg
[20] = test system: Rattus norvegicus; assay: Hypolipidemic activity was assessed in Variation of the enoyl-CoA oxide (umol/min mg) in F 344 rats at 20 mg/kg
[21] = test system: Rattus norvegicus; assay: Hyperlipidemic activity was assessed by measuring triglycerides in Sprague-Dawley male rats at 200 mg/kg; assay type: functional; how it was run: as §1
[22] = test system: Rattus norvegicus; assay: Hypolipidemic activity was assessed in Variation of the liver enzyme catalase was expressed as units per mg of protein. in F 344 rats at 20 mg/kg
[23] = test system: Rattus norvegicus; assay: Hyperlipidemic activity was assessed by measuring cholesterol in Sprague-Dawley male rats at 200 mg/kg
[24] = test system: Rattus norvegicus; assay: Hypolipidemic activity was assessed by measuring liver weight in Sprague-Dawley male rats at 200 mg/kg; assay type: functional; how it was run: as §1
[25] = test system: Rattus norvegicus; assay: Hypolipidemic activity was assessed in Variation of palmitoyl-CoA oxide (umol/min mg) in F 344 rats at 20 mg/kg
[26] = as §2; assay type: ADME, organism-based; conditions: rat, in vivo
[27] = test system: Rattus norvegicus; assay: Hypolipidemic activity was assessed inVariation of the enoyl-CoA oxide (umol/min mg) in F 344 rats at 20 mg/kg.
[28] = test system: Rattus norvegicus; assay: Hypolipidemic activity was assessed in Variation of the liver enzyme catalase was expressed as units per mg of protein in F 344 rats at 20 mg/kg; remark: listed apart in the source
[29] = test system: Rattus norvegicus; assay: Hyperlipidemic activity was assessed by measuring liver weight in Sprague-Dawley male rats at 12.5 mg/kg; assay type: functional; how it was run: as §1
[30] = test system: Rattus norvegicus; assay: Hyperlipidemic activity was assessed by measuring liver weight in Sprague-Dawley male rats at 25 mg/kg; assay type: functional; how it was run: as §1
[31] = test system: Rattus norvegicus; assay: Hyperlipidemic activity was assessed by measuring cholesterol in Sprague-Dawley male rats at 6.25 mg/kg; assay type: functional; how it was run: as §1
[32] = test system: Rattus norvegicus; assay: Hyperlipidemic activity was assessed by measuring cholesterol in Sprague-Dawley male rats at 12.5 mg/kg; assay type: functional; how it was run: as §1
[33] = test system: Rattus norvegicus; assay: Hyperlipidemic activity was assessed by measuring triglycerides in Sprague-Dawley male rats at 6.25 mg/kg; assay type: functional; how it was run: as §1
[34] = test system: Rattus norvegicus; assay: Hyperlipidemic activity was assessed by measuring liver weight in Sprague-Dawley male rats at 6.25 mg/kg; assay type: functional; how it was run: as §1
[35] = test system: Rattus norvegicus; assay: Hyperlipidemic activity was assessed by measuring cholesterol in Sprague-Dawley male rats at 25 mg/kg; assay type: functional; how it was run: as §1
[36] = test system: Rattus norvegicus; assay: Hyperlipidemic activity was assessed by measuring triglycerides in Sprague-Dawley male rats at 12.50 mg/kg; assay type: functional; conditions: dose 12.5 mg/kg; how it was run: as §1
[37] = test system: Rattus norvegicus; assay: Hyperlipidemic activity was assessed in variation of palmitoyl-CoA oxide (umol/min mg) in F 344 rats at 20 mg/kg.
[38] = test system: Rattus norvegicus; assay: Hyperlipidemic activity was assessed by measuring triglycerides in Sprague-Dawley male rats at 25 mg/kg; assay type: functional; how it was run: as §1
[39] = dose 20 mg/kg, in the assay text read “F 344 rats at 20 mg/kg” for “Sprague-Dawley male rats at 50 mg/kg”

Row | Structure (SMILES) | Liver weight [1, 39] | Liver weight [2] [g 100g-1] | Body weight [8] [g] | Triglycerides [9] [mg 100ml-1] | Alpha-cholesterol [11] [%] | Triglycerides [12] [mg/100 mL] | LD50 [13] [mg/kg] | Cholesterol [14] [mg 100ml-1] | Carnitine acetyl transferase [18] [U/mg protein] | also measured
1 | CCOc1nc(Nc2cccc(C)c2C)nc(SCC(=O)O)n1 | 3.1 g (100g of body weight)-1 | 6.53 | 248 | <214.3 | – | – | – | – | – | LD50 [3]: 1120 mg/kg; Cholesterol [4]: 1054.8 mg 100ml-1; Catalase [5]: 50 U/mg protein; Cholesterol [6]: 70.3 mg 100ml-1; Triglycerides [7]: < 76.1 mg/100 mL; Alpha-cholesterol [10]: <82.2%
2 | CCOc1cc(Nc2cccc(C)c2C)nc(SCC(=O)NCCO)n1 | 5.9 g (100g of body weight)-1 | 6.85 | 192 | <206.6 | 76.6 | < 64.3 | 2500 | <65.7 | – | Catalase [5]: 67.5 U/mg protein; Cholesterol [15]: <479.8 mg 100ml-1
3 | Cc1cccc(Nc2cc(Cl)nc(OCC(=O)O)n2)c1C | 4.5 g (100g of body weight)-1 | 6.29 | 245 | <215.6 | <83.8 | < 67.3 | 1080 | <57.3 | 10 | Palmitoyl-CoA oxid [16]: 0.088 µM/min/mg; Catalase [17]: 77 U/mg protein; Enoyl-CoA hydratase [19]: 2.5 µM/min/mg; Cholesterol [15]: <548.8 mg 100ml-1
4 | Cc1cccc(Nc2cc(Cl)nc(N(C)C)n2)c1C [LODINIXIL] | 3.9 g (100g of body weight)-1 | – | 268 | – | 69.6 | 96.5 | < 2500 | 57.8 | 7 | Enoyl-CoA hydratase [20]: 3.8 µM/min/mg; Triglycerides [21]: <182 mg 100ml-1; Catalase [22]: 38 U/mg protein; Cholesterol [23]: 771 mg 100ml-1; Liver weight [24]: 5.97 g 100g-1; Palmitoyl-CoA oxid [25]: 0.015 µM/min/mg
5 | Cc1cccc(Nc2nc(Cl)nc(OCC(=O)O)n2)c1C | – | – | – | – | – | – | – | – | – | LD50 [26]: 1180 mg/kg; Cholesterol [6]: 72 mg 100ml-1; Triglycerides [7]: < 65.5 mg/100 mL; Alpha-cholesterol [10]: <82.1%
6 | Cc1cccc(Nc2cc(Cl)nc(NCC(=O)O)n2)c1C [ARONIXIL] | 4.2 g (100g of body weight)-1 | – | 266 | – | 76.7 | < 71.6 | 1020 | <63.6 | 11 | Enoyl-CoA hydratase [27]: 3.7 uM min-1 (mg of protein)-1; Liver catalase [28]: 61 mg of protein; Liver weight [29]: 5.14 g 100g-1; Liver weight [30]: 5.31 g 100g-1; Cholesterol [31]: 257.4 mg 100ml-1; Cholesterol [32]: 264.2 mg 100ml-1; Triglycerides [33]: <205.2 mg 100ml-1; Liver weight [34]: 4.82 g 100g-1; Cholesterol [35]: <215.4 mg 100ml-1; Triglycerides [36]: 263.8 mg 100ml-1; Palmitoyl-CoA oxid [37]: 0.056 µM/min/mg; Triglycerides [38]: 312.1 mg 100ml-1
7 | Cc1cccc(Nc2cc(Cl)nc(SCC(=O)O)n2)c1C [PIRINIXIC ACID] | – | – | – | – | 75.1 | – | 1050 | – | – | Liver weight ([1]; dose 50 mg/kg): 8.23 g 100g-1 and 8.88 g 100g-1
